Compound activity (PubChem BioAssay)
This is a sample that favours compounds with a hit; in the whole collection about 2.3% have one here.
TRPC6 inhibitor = mouse TRPC6 channel inhibition | Q61143 | HEK293-TRPC6, membrane potential dye, ACh-evoked depolarization; hits give low values | 310,000 compounds, 1.1% hits | B-score at 10 µM;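 active = B-score under library mean minus 3 SD, initial fluorescence not abnormally high, positive integrated signal ratio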;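 note: B-score derived from integrated fluorescence ratio over the kinetic read; more negative B-score means stronger inhibition of depolarization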
Target sequence (Q61143 whole entry, looked up): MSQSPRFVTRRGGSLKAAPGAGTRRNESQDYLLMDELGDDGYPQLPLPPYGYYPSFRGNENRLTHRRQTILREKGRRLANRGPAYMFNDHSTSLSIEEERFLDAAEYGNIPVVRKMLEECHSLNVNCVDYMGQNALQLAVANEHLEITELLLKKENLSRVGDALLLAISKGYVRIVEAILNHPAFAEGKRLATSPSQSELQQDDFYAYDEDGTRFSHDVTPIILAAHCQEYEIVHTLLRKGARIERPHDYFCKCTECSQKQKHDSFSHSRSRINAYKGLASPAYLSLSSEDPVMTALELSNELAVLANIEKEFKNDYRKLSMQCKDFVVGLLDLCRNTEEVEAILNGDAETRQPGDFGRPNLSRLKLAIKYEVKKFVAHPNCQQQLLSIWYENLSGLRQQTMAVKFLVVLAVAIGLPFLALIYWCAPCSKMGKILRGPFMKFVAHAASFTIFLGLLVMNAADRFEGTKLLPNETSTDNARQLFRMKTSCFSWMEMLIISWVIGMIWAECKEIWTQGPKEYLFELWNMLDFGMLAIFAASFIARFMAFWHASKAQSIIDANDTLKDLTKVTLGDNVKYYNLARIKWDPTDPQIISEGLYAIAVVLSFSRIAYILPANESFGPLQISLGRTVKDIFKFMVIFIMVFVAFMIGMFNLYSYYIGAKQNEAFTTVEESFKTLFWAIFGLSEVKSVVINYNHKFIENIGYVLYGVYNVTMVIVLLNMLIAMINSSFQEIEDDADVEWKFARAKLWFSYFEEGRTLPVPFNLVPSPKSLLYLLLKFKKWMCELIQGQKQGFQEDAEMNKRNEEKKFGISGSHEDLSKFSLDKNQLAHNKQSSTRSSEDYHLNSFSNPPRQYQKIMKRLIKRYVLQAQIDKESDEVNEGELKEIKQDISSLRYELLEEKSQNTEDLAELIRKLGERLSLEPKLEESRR
TRPC6 act = activates the mouse TRPC6 cation channel; HEK293-TRPC6 membrane potential dye fluorescence; hits give high values; B-score at 10 µM; 310,000 compounds, 0.13% hits; AID 2550;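 active = B-score of the integrated fluorescence ratio above library mean plus 3 SD, and starting fluorescence ratio within library mean plus 5 SD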;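 note: higher score means more depolarization so channel activation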
TRPC4 block = blocks the mouse TRPC4 cation channel; AID 2247; 300,000 compounds, 0.39% hits; Q9QUQ5; HEK293 TRPC4beta/mu-opioid, DAMGO-evoked Fluo4 calcium flux; hits give low values; B-score at 10 µM;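 active = B-score over 3 SD under the library average, no early fluorescence shift, positive overall ratio signal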
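Signal: kinetic Fluo4 fluorescence imaging of calcium influx. Material: stable TRPC4beta/mu-opioid receptor HEK293 cells. Probe or stimulus: DAMGO in two steps, submaximal then maximal.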
TRPC4 act = TRPC4 (mouse) channel activation; Q9QUQ5; HEK293 TRPC4beta/mu-opioid, Fluo4 calcium fluorescence; hits give high values; B-score at 10 µM; 310,000 compounds, 0.49% hits;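 active = B-score above 5 SD of library B-scores, and initial fluorescence ratio not above library mean plus 5 SD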;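 note: positive B-score marks a calcium rise read as TRPC4 activation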
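Technique: kinetic Fluo4 calcium fluorescence; Test system: TRPC4beta and mu-opioid receptor HEK293 stable cells; Measure: B-scored integrated calcium fluorescence ratio; Benchmarks: low control buffer alone, high control maximal DAMGO; Schedule: 45 min room-temperature Fluo4 loading, 110 s read.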
TRPC4 PAM = allosteric potentiators of mouse TRPC4 channel | Q9QUQ5 | HEK293 TRPC4beta/mu-opioid, DAMGO EC20, Fluo-4 Ca2+ flux; hits give high values | B-score at 10 µM | 310,000 compounds, 0.42% hits | AID 2227;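 active = B-score of calcium response area above 5 SD of library B-scores, with initial fluorescence ratio within 5 SD of library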;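 note: B-score of integrated fluorescence ratio over time as area under calcium response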
* hit, by the source's call; i = inactive.

SMILES	TRPC6 inhibitor	TRPC6 act	TRPC4 block	TRPC4 act	TRPC4 PAM
COc1cccc(N2C(=O)C3CCCN3C2c2cccs2)c1 (stereo unspecified)	i	i	i	43*	i
CCCCC(=O)NNC(=S)NC(=O)c1ccc(C)cc1	i	i	i	240*	i
COc1ccc(OCCCC(=O)NCC(C)C)cc1	i	i	i	i	i
Cc1ccc2nc3c(c(N)c2c1)CCN3c1ccccc1	i	i	i	i	i
O=C(OCc1nnc(-c2ccccc2)o1)c1ccc(Cl)cc1	i	i	i	i	i
COC(=O)c1sc(-c2ccc(C(C)(C)C)cc2)cc1NC(=O)CSCC(=O)O	i	i	-6*	i	i
NNC(=O)c1[nH]c2ccc([N+](=O)[O-])cc2c1-c1ccccc1	i	i	-6*	i	i
O=C(COC(=O)c1ccccc1C(=O)N1CCN(c2ccccc2)CC1)Nc1ccccc1	i	i	i	i	i
O=C(CNC(=O)c1ccc(Br)o1)NCC(=O)OCc1ccccc1	i	i	i	i	i
CC(NC(=O)c1ccc(C23CC4CC(CC(C4)C2)C3)cc1)C(=O)O (stereo unspecified)	i	i	i	i	i
COc1ccc(Cn2nnnc2C(c2cc3cccc(C)c3[nH]c2=O)N2CCN(C)CC2)cc1 (stereo unspecified)	i	i	i	98*	i
Cc1cc(CN2CCCC(CO)(Cc3cccc(Cl)c3)C2)n[nH]1 (stereo unspecified)	i	i	i	i	i
COc1ccc(CNCCC(c2ccc(F)cc2)c2ccc(OC(C)C)cc2)cc1OC (stereo unspecified)	i	i	i	46*	i
Clc1ccc(OCCCc2nc(-c3ccncc3)no2)c(Cl)c1	i	i	-9*	i	i
CCOC(=O)C1(CCc2ccccc2)CCN(Cc2ccc(O)cc2)CC1	i	i	-6*	49*	i
O=C(O)C1CC(O)CN1C(=O)c1ccco1 (stereo unspecified)	i	i	i	i	i
COc1cc(/C=C(\C#N)c2nc3c(s2)CCCC3)ccc1O	i	93*	i	91*	i
COc1ccc(NC(=O)CN(C)C(=O)c2ccc(S(=O)(=O)Nc3ccccc3F)cc2)cc1	i	i	i	i	i
O=C1N=c2ccccc2=C1c1sc(=S)n(NC(=O)c2ccccc2)c1O	i	i	i	i	i
COc1ccc(CNC(=O)COC(=O)/C=C/c2cccc(Br)c2)cc1OC	i	i	i	i	i
Cc1nn(-c2ccccc2)c(Cl)c1/C=N/Nc1ccc(S(=O)(=O)Nc2ccccc2C(=O)O)cc1[N+](=O)[O-]	i	i	-6*	i	i
C#Cc1cccc(C(=O)NC2CCCN(C3Cc4ccccc4C3)C2)c1 (stereo unspecified)	i	i	i	188*	i
CCc1ccc(OCC(=O)NC2CCCCC2)c(Br)c1	i	i	i	i	55*
O=C1c2ccccc2S(=O)(=O)c2cc(C(=O)N(c3ccccn3)c3ccccn3)ccc21	i	i	i	135*	i
Cc1nn(-c2ccc([N+](=O)[O-])cc2)c2c1C(c1ccc(OC(F)F)cc1)N1C(=N2)C(=O)Nc2ccccc21 (stereo unspecified)	i	i	i	i	i
SMILES	TRPC6 inhibitor	TRPC6 act	TRPC4 block	TRPC4 act	TRPC4 PAM
O=C(O)c1cccc2c3c([nH]c12)CCCC3	i	i	i	i	i
CC(=O)C1=C(O)C(=O)N(Cc2ccco2)C1c1ccc2c(c1)OCO2 (stereo unspecified)	i	i	-7*	i	i
O=C(Nc1ccccc1N1CCCCC1)c1ccc(Cl)c([N+](=O)[O-])c1	i	i	i	i	i
CC(=O)c1ccc(N2CCN(C(=O)c3cc4c(s3)CCCC4)CC2)cc1	i	i	i	i	10*
COc1ccc(CC(=O)Nc2nnc(C(C)(C)C)s2)cc1OC	i	i	i	i	i
O=C(COC(=O)CNC(=O)c1ccc(Cl)c([N+](=O)[O-])c1)NC(=O)CN1CCCC1=O	i	i	i	i	i
O=C(N/N=C/c1ccc2c(c1)OCO2)C1CC1	i	i	i	i	i
Cc1ccc(S(=O)(=O)/N=C2\C=C(Nc3cccc(C(=O)O)c3)C(=O)c3ccccc32)cc1	i	i	i	i	i
O=C1c2ccccc2C(=O)N1CCc1nc(-c2ccccn2)no1	i	i	i	i	i
CN(CCNC(=O)c1ccc(/C=N/O)nc1)Cc1ccccc1	i	i	i	i	22*
CCCC/C(O)=C1\C(=O)CC(C)(C)CC1=Nc1ccc(OC)cc1	i	i	i	i	12*
Cc1ccc(NC(=O)Nc2ccc([N+](=O)[O-])cc2)nc1	i	i	i	i	i
Cc1cc(Nc2ccc3c(c2)OCCO3)c2ccccc2n1	i	i	i	i	i
COc1ccc(C2/C(=C(\O)c3ccc4c(c3)OCCO4)C(=O)C(=O)N2Cc2cccnc2)cc1 (stereo unspecified)	i	i	i	i	i
CCOC(=O)CN1C(=O)N[C@@H](CCc2ccccc2)[C@H](C(C)=O)[C@H]1C	i	i	i	i	i
Fc1cccc(Oc2nc3ccccc3n3cccc23)c1	i	i	i	i	i
Cn1c(=O)c2[nH]c(CN3CCN(Cc4ccccc4)CC3)nc2n(C)c1=O	i	i	i	i	i
Cc1ccc(NC(=O)NC(=O)CN2C(=O)NC3(CCCCCCC3)C2=O)c(C)c1	-5.6*	i	i	i	i
CC(C)=CCCC(C)CN1CCC(n2nccc2NC(=O)C2CCCC2)CC1 (stereo unspecified)	i	i	-5*	i	i
COc1ccc(C(=O)NNC(=S)Nc2ccccc2)cc1	i	i	i	i	i
CCOc1cc(N2CCOCC2)c(OCC)cc1NC(=O)CC12CC3CC(CC(C3)C1)C2	i	i	i	i	10*
CCC(=O)N1CCN(c2ccccc2NC(=O)c2cccs2)CC1	i	i	i	i	i
COC(=O)c1ccc2c(C)c(C(C)(C)O)[nH]c2c1	i	i	i	i	i
CCOc1ccc(N(CC(=O)N2CCOCC2)S(=O)(=O)c2ccc(Cl)cc2)cc1	i	i	i	i	i
Cc1ccc(C)c2nc3sc(C(=O)O)cc3cc12	i	i	-7*	i	i
